ChEMBL document CHEMBL3526049 (Drug Metab Dispos, 2012)

What was measured:
[1] = Tmax in MRP2 knockout Sprague-Dawley rat at 5 mg/kg, po by LC-MS/MS analysis; assay type: ADME, organism-based; parameters: dose 5 mg/kg, route oral; conditions: in vivo
Outline: (§1)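 Male Sprague-Dawley rats (knockouts age- and weight-matched to wild type), femoral-artery and vein cannulated, recovered ≥2 days. IV/oral crossover: 1 mg/kg IV bolus on day 0, then after a 3-day washout 5 mg/kg oral gavage in 10 ml/kg 50% Cremophor EL in ethanol. Arterial plasma 0–24 h, protein-precipitated, LC-MS/MS (positive ion, 1–5000 ng/ml). Noncompartmental analysis; n=5–9.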

Kidney = experiment: Drug uptake in MDR1A knockout Sprague-Dawley rat kidney at 1 mg/kg, iv; assay type: ADME, organism-based; parameters: dose 1 mg/kg, route intravenous; conditions: in vivo
[2] = Volume of distribution at steady state in wild-type Sprague-Dawley rat at 1 mg/kg, iv by LC-MS/MS analysis; assay type: ADME, organism-based; parameters: dose 1 mg/kg, route intravenous; conditions: in vivo, read-out: Vdss
Outline: (§2)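 Male Sprague-Dawley rats (knockout or wild type matched for age and weight), femoral artery and vein cannulated, at least 2 days recovery. Crossover design: IV bolus 1 mg/kg on day 0 (saline with 0.2 M equivalents HCl), oral gavage 10 mg/kg on day 3 (water with 0.2 M equivalents HCl). Arterial plasma sampled to 24 h (Mdr1a oral arm to 4 h). Analysed by LC-MS/MS and noncompartmental analysis.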

[3] = Oral bioavailability in BCRP knockout Sprague-Dawley rat at 5 mg/kg by LC-MS/MS analysis; assay type: ADME, organism-based; conditions: in vivo; outline: as §1
Liver [4] = experiment: Drug uptake in MDR1A knockout Sprague-Dawley rat liver at 1 mg/kg, iv; assay type: ADME, organism-based; parameters: dose 1 mg/kg, route intravenous; conditions: in vivo
[5] = Tmax in MDR1A knockout Sprague-Dawley rat at 5 mg/kg, po by LC-MS/MS analysis; assay type: ADME, organism-based; parameters: dose 5 mg/kg, route oral; conditions: in vivo
[6] = Drug excretion in bile duct-cannulated wild-type Sprague-Dawley rat bile at 1 mg/kg, iv up to 24 hrs; assay type: ADME, organism-based; parameters: dose 1 mg/kg, route intravenous; conditions: read-out: Drug excretion
Outline: (§3)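 Male Sprague-Dawley rats with bile-duct and femoral cannulation, housed in metabolism cages. Given an IV bolus of 1 mg/kg in 2 ml/kg 50% Cremophor EL in ethanol. Urine, bile and feces collected in toto 0–24 h, with cage wash at 24 h. Amounts quantified by LC-MS/MS and expressed as % of dose; n=6–12.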

[7] = AUC (infinity) in BCRP knockout Sprague-Dawley rat at 5 mg/kg, po by LC-MS/MS analysis; assay type: ADME, organism-based; parameters: time infinity, dose 5 mg/kg, route oral; conditions: plasma; outline: as §1
[8] = Half life in MDR1A knockout Sprague-Dawley rat at 5 mg/kg, po by LC-MS/MS analysis; assay type: ADME, organism-based; parameters: dose 5 mg/kg, route oral; conditions: in vivo; outline: as §1
[9] = AUC (infinity) in MDR1A knockout Sprague-Dawley rat at 5 mg/kg, po by LC-MS/MS analysis; assay type: ADME, organism-based; parameters: time infinity, dose 5 mg/kg, route oral; conditions: plasma
[10] = Half life in BCRP knockout Sprague-Dawley rat at 1 mg/kg, iv by LC-MS/MS analysis; assay type: ADME, organism-based; parameters: dose 1 mg/kg, route intravenous; conditions: in vivo; outline: as §2
[11] = Tmax in wild-type Sprague-Dawley rat at 5 mg/kg, po by LC-MS/MS analysis; assay type: ADME, organism-based; parameters: dose 5 mg/kg, route oral; conditions: in vivo; outline: as §1
[12] = Oral bioavailability in MDR1A knockout Sprague-Dawley rat at 5 mg/kg by LC-MS/MS analysis; assay type: ADME, organism-based; conditions: in vivo
Liver [13] = experiment: Drug uptake in BCRP knockout Sprague-Dawley rat liver at 1 mg/kg, iv; assay type: ADME, organism-based; parameters: dose 1 mg/kg, route intravenous; conditions: in vivo
Rattus norvegicus [14] = experiment: AUC (infinity) in MRP2 knockout Sprague-Dawley rat at 1 mg/kg, iv by LC-MS/MS analysis; assay type: ADME, organism-based, Plasma; parameters: time infinity, dose 1 mg/kg, route intravenous; conditions: in vivo
[15] = Cmax in BCRP knockout Sprague-Dawley rat at 5 mg/kg, po by LC-MS/MS analysis; assay type: ADME, organism-based; parameters: dose 5 mg/kg, route oral; conditions: in vivo; outline: as §1
[16] = Drug excretion in bile duct-cannulated MRP2 knockout Sprague-Dawley rat urine at 1 mg/kg, iv up to 24 hrs; assay type: ADME, organism-based; parameters: dose 1 mg/kg, route intravenous; conditions: read-out: Drug excretion; outline: as §3
Brain [17] = experiment: Drug uptake in BCRP knockout Sprague-Dawley rat brain at 1 mg/kg, iv; assay type: ADME, organism-based; parameters: dose 1 mg/kg, route intravenous; conditions: in vivo
[18] = Cmax in MRP2 knockout Sprague-Dawley rat at 5 mg/kg, po by LC-MS/MS analysis; assay type: ADME, organism-based; parameters: dose 5 mg/kg, route oral; conditions: in vivo; outline: as §1
Brain [19] = experiment: Drug uptake in MDR1A knockout Sprague-Dawley rat brain at 1 mg/kg, iv; assay type: ADME, organism-based; parameters: dose 1 mg/kg, route intravenous; conditions: in vivo
[20] = Drug excretion in bile duct-cannulated BCRP knockout Sprague-Dawley rat urine at 1 mg/kg, iv up to 24 hrs; assay type: ADME, organism-based; parameters: dose 1 mg/kg, route intravenous; conditions: read-out: Drug excretion; outline: as §3
[21] = Drug excretion in bile duct-cannulated wild-type Sprague-Dawley rat feces at 1 mg/kg, iv up to 24 hrs; assay type: ADME, organism-based; parameters: dose 1 mg/kg, route intravenous; conditions: faeces, read-out: Drug excretion; outline: as §3
[22] = AUC (infinity) in wild-type Sprague-Dawley rat at 1 mg/kg, iv by LC-MS/MS analysis; assay type: ADME, organism-based; parameters: time infinity, dose 1 mg/kg, route intravenous; conditions: plasma
[23] = AUC (infinity) in MDR1A knockout Sprague-Dawley rat at 1 mg/kg, iv by LC-MS/MS analysis; assay type: ADME, organism-based; parameters: time infinity, dose 1 mg/kg, route intravenous; conditions: plasma
[24] = Cmax in MDR1A knockout Sprague-Dawley rat at 5 mg/kg, po by LC-MS/MS analysis; assay type: ADME, organism-based; parameters: dose 5 mg/kg, route oral; conditions: in vivo; outline: as §1
[25] = Cmax in wild-type Sprague-Dawley rat at 5 mg/kg, po by LC-MS/MS analysis; assay type: ADME, organism-based; parameters: dose 5 mg/kg, route oral; conditions: in vivo; outline: as §1
Rattus norvegicus [26] = experiment: Clearance in MRP2 knockout Sprague-Dawley rat at 1 mg/kg, iv by LC-MS/MS analysis; conditions: in vivo

Tmax [1]: 0.9 h
Drug uptake (Kidney): Active
Vd [2]: 30.3 L/kg
bioavailability [3]: 13%
Drug uptake (Liver [4]): Active
Tmax [5]: 1.2 h
dose excreted at 24 h [6]: 0.5%
AUC(0-inf) [7]: 113 ng·h/mL
half-life [8]: 10 h
AUC(0-inf) [9]: 746 ng·h/mL
half-life [10]: 6.4 h
Tmax [11]: 0.8 h
bioavailability [12]: 47%
Drug uptake (Liver [13]): Active
AUC (Rattus norvegicus [14]): 375 ng·h/mL
Cmax [15]: 40 ng/mL
dose excreted at 24 h [16]: 4.5%
Drug uptake (Brain [17]): Active
Cmax [18]: 151 ng/mL
Drug uptake (Brain [19]): Active
dose excreted at 24 h [20]: 2%
dose excreted at 24 h [21]: 2.3%
AUC(0-inf) [22]: 172 ng·h/mL
AUC(0-inf) [23]: 303 ng·h/mL
Cmax [24]: 145 ng/mL
Cmax [25]: 30 ng/mL
CL (Rattus norvegicus [26]): 152 mL/min/kg
Structure (SMILES): CC(=O)O[C@H]1C(=O)[C@@]2(C)[C@H]([C@H](OC(=O)c3ccccc3)[C@]3(O)C[C@H](OC(=O)[C@H](O)[C@@H](NC(=O)c4ccccc4)c4ccccc4)C(C)=C1C3(C)C)[C@]1(OC(C)=O)CO[C@@H]1C[C@@H]2O [PACLITAXEL]
